In ChEMBL document CHEMBL5390224, “Design, synthesis, and biological evaluation of a novel series of 1,2,4-oxadiazole inhibitors of SLACK potassium channels: Identification of in vitro tool VU0935685” (Bioorg Med Chem, 2023):
Activity calls are given as the source filed them. No cut-off for these calls is given here.

How the values were obtained:
Type in all cases: cell-based
HEK293 [1] = test: Activation of wild-type human SLACK expressed in HEK293 cells assessed as efficacy at 30 uM by thallium flux assay relative to control
HEK293 [2] = test: Inhibition of wild-type human SLACK expressed in HEK293 cells assessed as efficacy at 30 uM by thallium flux assay relative to control
Outline: (§1)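 Stable monoclonal HEK293 lines (WT or A934T SLACK) plated 20,000 cells/well; loaded 1 h at room temperature with Thallo-AM dye, 1.25 mM probenecid, masking dye, 0.3% Pluronic F-127 in buffer with 2.7 mM RbCl, pH 7.3. Compound preincubated 120 s, then Tl2SO4 stimulus (2.5 mM); fluorescence read 120 s. Concentration–response 1.5 nM–30 μM in half-log steps, ≥3 replicate wells.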

HEK293 [3] = test: Inhibition of wild-type human SLACK expressed in HEK293 cells by thallium flux assay; outline: as §1
[4] = Inhibition of wild-type human SLACK expressed in CHO cells by whole cell voltage clamp electrophysiology assay; conditions: Cricetulus griseus
Outline: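 Automated whole-cell patch clamp at room temperature. External (mM): NaCl 105, KCl 4, MgCl2 1, CaCl2 5, HEPES 10, NMDG-Cl 40, pH 7.4. Internal: NaCl 70, KF 70, KCl 10, EGTA 5, HEPES 5, pH 7.2. Concentrations 0.125–30 μM in half-log steps, ≥3 cells per series.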

CHO = test: Inhibition of wild-type human SLACK expressed in CHO cells assessed as efficacy at 30 uM by whole cell voltage clamp electrophysiology assay; conditions: Cricetulus griseus

Structure (SMILES) | Efficacy (HEK293 [1]) [%] | Efficacy (HEK293 [2]) | inhibition (HEK293 [3]) | further results
O=S(=O)(c1cccc(F)c1)N1CC(c2nc(-c3ccsc3)no2)C1 | 24 | – | – | –
CCOc1ccccc1NC(=O)N1CC(c2nc(-c3ccsc3)no2)C1 | < 10 | – | – | –
O=S(=O)(c1ccccc1N1CCCC1)N1CC(c2nc(-c3ccc(F)cc3)no2)C1 | – | 92% | – | –
CCOc1ccccc1S(=O)(=O)N1CC(c2nnc(-c3ccc(F)cc3)[nH]2)C1 | 31 | – | – | –
O=S(=O)(c1cccn2ncnc12)N1CC(c2nc(-c3ccc(F)cc3)no2)C1 | 16 | – | – | –
CCOc1ccccc1S(=O)(=O)N1CC(c2ncc(-c3ccc(F)cc3)o2)C1 | 37 | – | – | –
O=S(=O)(c1cccc(C(F)(F)F)c1)N1CC(c2nc(-c3ccsc3)no2)C1 | – | – | – | Efficacy (HEK293 [1]; filed as activator): 61%
O=S(=O)(c1ccccc1OCC1CCC1)N1CC(c2nc(-c3ccc(F)cc3)no2)C1 | – | 88% | – | –
CCOc1ccccc1S(=O)(=O)N1CC(c2nc(-c3ccco3)no2)C1 | – | 44% | – | –
Cc1cccc(S(=O)(=O)N2CC(c3nc(-c4ccsc4)no3)C2)c1 | < 10 | – | – | –
CCOc1ccccc1C(=O)N1CC(c2nc(-c3ccsc3)no2)C1 | 18 | – | – | –
CCOc1ccccc1S(=O)(=O)N1CC(c2nc(-c3ccc(C)cc3)no2)C1 | – | inactive | inactive | –
O=S(=O)(c1ccc(F)cc1)N1CC(c2nc(-c3ccsc3)no2)C1 | – | inactive | inactive | –
CCOc1ccccc1S(=O)(=O)N1CC(c2cc(-c3ccc(F)cc3)on2)C1 | – | inactive | inactive | –
O=S(=O)(c1ccccc1N1CCCCC1)N1CC(c2nc(-c3ccc(F)cc3)no2)C1 | – | 28% | – | –
CCOc1ccccc1S(=O)(=O)N1CC(c2nc(-c3ccccc3C(F)(F)F)no2)C1 | – | – | – | Efficacy (HEK293 [1]; filed as activator): 66%
CCOc1ccccc1S(=O)(=O)N1CC(c2nc(-c3ccc(F)cc3)cn2C)C1 | – | 47% | – | –
CCOc1ccccc1S(=O)(=O)C1CN(c2nc(-c3ccc(F)cc3)no2)C1 | – | 24% | – | –
CCOc1ccccc1S(=O)(=O)N1CC(c2nc(-c3ccccc3)no2)C1 | – | 51% | – | –
CCNc1ccccc1S(=O)(=O)N1CC(c2nc(-c3ccsc3)no2)C1 | – | inactive | inactive | –
CCOc1ccccc1S(=O)(=O)N1CC(c2nc(-c3cccc(F)c3)no2)C1 | – | inactive | inactive | –
CCOc1ccccc1S(=O)(=O)N1CC(c2nc(-c3ncccn3)no2)C1 | – | inactive | inactive | –
O=S(=O)(c1cccn2ccnc12)N1CC(c2nc(-c3ccc(F)cc3)no2)C1 | – | – | – | Efficacy (HEK293 [1]; filed as activator): 48%
O=S(=O)(c1cccc(Cl)c1)N1CC(c2nc(-c3ccsc3)no2)C1 | – | inactive | inactive | –

Structure (SMILES) | Efficacy (HEK293 [1]) [%] | Efficacy (HEK293 [2]) | inhibition (HEK293 [3]) | further results
O=S(=O)(c1ccc(C(F)(F)F)cc1)N1CC(c2nc(-c3ccsc3)no2)C1 | – | inactive | inactive | –
CCOc1ccccc1CN1CC(c2nc(-c3ccsc3)no2)C1 | 31 | – | – | –
CCOc1ccccc1CC(=O)N1CC(c2nc(-c3ccsc3)no2)C1 | 37 | – | – | –
COc1ccc(Cl)cc1NC(=O)CN1CCN(S(=O)(=O)N2CCC(C)CC2)CC1 | – | – | – | IC50 [4]: 2.28 µM; Efficacy (CHO): 95%
CCOc1ccccc1S(=O)(=O)N1CC(c2nc(-c3cccc(C(F)(F)F)c3)no2)C1 | – | 48% | – | –
CCOc1ccccc1S(=O)(=O)N1CC(F)(c2nc(-c3ccc(F)cc3)no2)C1 | – | 98% | – | –
CCOc1ccccc1S(=O)(=O)N1CC(c2nc(-c3ccccn3)no2)C1 | – | inactive | inactive | –
CCOc1ccccc1S(=O)(=O)N1CC(c2nc(-c3cccc(Cl)c3)no2)C1 | – | inactive | inactive | –
CCOc1ccccc1S(=O)(=O)N1CC(c2nc(-c3nccs3)no2)C1 | – | inactive | inactive | –
CCOc1ccccc1S(=O)(=O)N1CC(c2nc(-c3ccc(F)cn3)no2)C1 | – | inactive | inactive | –
O=S(=O)(c1ccccc1OC1CCCC1)N1CC(c2nc(-c3ccc(F)cc3)no2)C1 | – | 93% | – | –
CCOc1ccccc1S(=O)(=O)N1CC(c2nc(-c3ccccc3C)no2)C1 | < 10 | – | – | –
CCOc1ccccc1S(=O)(=O)N1CC(C)(c2nc(-c3ccc(F)cc3)no2)C1 | 14 | – | – | –
O=S(=O)(c1cccc2ccoc12)N1CC(c2nc(-c3ccc(F)cc3)no2)C1 | 37 | – | – | –
CCOc1ccccc1S(=O)(=O)N1CC(c2noc(-c3ccc(F)cc3)n2)C1 | – | 45% | – | –
CCOc1ccccc1S(=O)(=O)N1CC(c2nc(-c3ccc(Cl)cc3)no2)C1 | – | 94% | – | –
Cc1cn2cccc(S(=O)(=O)N3CC(c4nc(-c5ccc(F)cc5)no4)C3)c2n1 | 19 | – | – | –
O=S(=O)(c1ccccc1F)N1CC(c2nc(-c3ccsc3)no2)C1 | 30 | – | – | –
CCOc1ccccc1S(=O)(=O)N1CC(c2nc(-c3ccc(F)cc3)c[nH]2)C1 | 34 | – | – | –
O=S(=O)(c1ccccc1Cl)N1CC(c2nc(-c3ccsc3)no2)C1 | – | – | – | Efficacy (HEK293 [1]; filed as activator): 47%
Cc1nnc2c(S(=O)(=O)N3CC(c4nc(-c5ccc(F)cc5)no4)C3)cccn12 | – | inactive | inactive | –
CCOc1ccccc1S(=O)(=O)N1CC(c2cc(-c3ccc(F)cc3)no2)C1 | – | inactive | inactive | –
O=S(=O)(c1ccc(Cl)cc1)N1CC(c2nc(-c3ccsc3)no2)C1 | – | inactive | inactive | –
CCOc1ccccc1S(=O)(=O)N1CC(c2nc(-c3ccccc3Cl)no2)C1 | – | 81% | – | –

Structure (SMILES) | Efficacy (HEK293 [1]) [%] | Efficacy (HEK293 [2]) | inhibition (HEK293 [3]) | further results
COc1cccc(S(=O)(=O)N2CC(c3nc(-c4ccsc4)no3)C2)c1 | – | inactive | inactive | –
CCOc1ccccc1S(=O)(=O)N1CC(c2nc(-c3cccnc3)no2)C1 | – | inactive | inactive | –
O=S(=O)(c1ccccc1OCC1CC1)N1CC(c2nc(-c3ccc(F)cc3)no2)C1 | – | 95% | – | –
CCCCOc1ccccc1S(=O)(=O)N1CC(c2nc(-c3ccsc3)no2)C1 | – | inactive | inactive | –
CCCc1ccccc1S(=O)(=O)N1CC(c2nc(-c3ccsc3)no2)C1 | – | 79% | – | –
CCOc1ccccc1S(=O)(=O)N1CC(c2nnc(-c3ccc(F)cc3)o2)C1 | < 10 | – | – | –
CCOc1ccccc1S(=O)(=O)N1CC(c2nc(-c3cccc(C)c3)no2)C1 | – | < 10% | – | –
CCOc1ccccc1S(=O)(=O)N1CC(c2nc(-c3ccncc3)no2)C1 | – | inactive | inactive | –
Cc1nc2c(S(=O)(=O)N3CC(c4nc(-c5ccc(F)cc5)no4)C3)cccn2n1 | 16 | – | – | –
O=S(=O)(c1ccccc1C(F)(F)F)N1CC(c2nc(-c3ccsc3)no2)C1 | 36 | – | – | –
CCOc1ccccc1S(=O)(=O)N1CC(c2cc(-c3ccc(F)cc3)n[nH]2)C1 | 24 | – | – | –
CCOc1ccccc1S(=O)(=O)N1CC(c2cn(-c3ccc(F)cc3)nn2)C1 | – | – | – | Efficacy (HEK293 [1]; filed as activator): 41%
CCOc1ccccc1OC(=O)N1CC(c2nc(-c3ccsc3)no2)C1 | – | – | – | Efficacy (HEK293 [1]; filed as activator): 50%
O=S(=O)(c1ccccc1OC1COC1)N1CC(c2nc(-c3ccc(F)cc3)no2)C1 | – | – | – | Efficacy (HEK293 [1]; filed as activator): 43%
CCOc1ccccc1S(=O)(=O)[C@H]1C[C@@H](c2nc(-c3ccc(F)cc3)no2)C1 | – | inactive | inactive | –
CCOc1ccccc1S(=O)(=O)N1CC(c2nc(-c3ccccc3F)no2)C1 | – | 88% | – | –
CCOc1ccccc1S(=O)(=O)[C@H]1C[C@H](c2nc(-c3ccc(F)cc3)no2)C1 | – | 52% | – | –
CCOc1ccccc1C(C)N1CC(c2nc(-c3ccsc3)no2)C1 (stereo not given) | < 10 | – | – | –
CCOc1ccccc1S(=O)(=O)N1CC(c2nc(-c3cccc(OC)c3)no2)C1 | < 10 | – | – | –
O=S(=O)(c1cccn2cnnc12)N1CC(c2nc(-c3ccc(F)cc3)no2)C1 | 14 | – | – | –
CCOc1ccccc1S(=O)(=O)c1ccc(-c2nc(-c3ccc(F)cc3)no2)cc1 | – | inactive | inactive | –
CCOc1ccccc1S(=O)(=O)N1CC(c2nc(-c3ccccc3OC)no2)C1 | 18 | – | – | –
Cc1ccc(S(=O)(=O)N2CC(c3nc(-c4ccsc4)no3)C2)cc1 | – | inactive | inactive | –
CCOc1ncccc1S(=O)(=O)N1CC(c2nc(-c3ccc(F)cc3)no2)C1 | – | 46% | – | –
